# Screens: PubChem, several laboratories
# Hits are enriched below; roughly 4.1% of the tested compounds scored in any of these assays.
# KCNK3 block: human KCNK3 channel inhibition, primary screen; O14649; CHO-KCNK3 thallium flux, FluxOR fluorescence; stronger effect = lower value; B-score at 10 µM; 340,000 tested, 0.84% active;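 active = B-score under library mean minus 4 SD, starting fluorescence ratio at most library mean plus 5 SD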;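 note: more negative B-score means stronger inhibition of thallium flux through KCNK3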
# KCNK9 inh: human KCNK9 channel inhibition | HEK293 KCNK9, FluxOR thallium flux fluorescence; stronger effect = lower value | 310,000 tested, 1.2% active | B-score at 10 µM | AID 488922;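 active = ratio B-score over 3 SD below the library mean, with starting fluorescence within 5 SD of its mean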;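 note: negative B-score means less thallium flux so channel inhibition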
# KCNQ1 block: human KCNQ1 channel inhibition; P51787; CHO-K1 KCNQ1, FluxOR thallium flux fluorescence; stronger effect = higher value; B-score at 10 µM; 310,000 tested, 1.3% active; AID 2642;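 active = compounds whose thallium flux B-score, printed positive for inhibition, exceeds three library SD while starting fluorescence stays within three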;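 note: channel opened by potassium depolarization with thallium stimulus after 20 min compound exposure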
# Cl transport mod: modulators of human KCC2 chloride dependent transport | Q9H2X9 | 190,000 tested, 2.2% active | KCC2 cells, thallium flux FluoZin-2 fluorescence | AID 1456 | B-score of Tl+ flux slope (higher = more flux/activation; lower = inhibition) at 10 µM;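 active = thallium flux slope and its plate-corrected score both differing from the plate sample mean at a set confidence after two filtering rounds, in either direction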;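 note: slope of fluorescence scaled to starting intensity during 10 to 20 s after thallium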
# Target sequence (Q9H2X9 whole entry, looked up): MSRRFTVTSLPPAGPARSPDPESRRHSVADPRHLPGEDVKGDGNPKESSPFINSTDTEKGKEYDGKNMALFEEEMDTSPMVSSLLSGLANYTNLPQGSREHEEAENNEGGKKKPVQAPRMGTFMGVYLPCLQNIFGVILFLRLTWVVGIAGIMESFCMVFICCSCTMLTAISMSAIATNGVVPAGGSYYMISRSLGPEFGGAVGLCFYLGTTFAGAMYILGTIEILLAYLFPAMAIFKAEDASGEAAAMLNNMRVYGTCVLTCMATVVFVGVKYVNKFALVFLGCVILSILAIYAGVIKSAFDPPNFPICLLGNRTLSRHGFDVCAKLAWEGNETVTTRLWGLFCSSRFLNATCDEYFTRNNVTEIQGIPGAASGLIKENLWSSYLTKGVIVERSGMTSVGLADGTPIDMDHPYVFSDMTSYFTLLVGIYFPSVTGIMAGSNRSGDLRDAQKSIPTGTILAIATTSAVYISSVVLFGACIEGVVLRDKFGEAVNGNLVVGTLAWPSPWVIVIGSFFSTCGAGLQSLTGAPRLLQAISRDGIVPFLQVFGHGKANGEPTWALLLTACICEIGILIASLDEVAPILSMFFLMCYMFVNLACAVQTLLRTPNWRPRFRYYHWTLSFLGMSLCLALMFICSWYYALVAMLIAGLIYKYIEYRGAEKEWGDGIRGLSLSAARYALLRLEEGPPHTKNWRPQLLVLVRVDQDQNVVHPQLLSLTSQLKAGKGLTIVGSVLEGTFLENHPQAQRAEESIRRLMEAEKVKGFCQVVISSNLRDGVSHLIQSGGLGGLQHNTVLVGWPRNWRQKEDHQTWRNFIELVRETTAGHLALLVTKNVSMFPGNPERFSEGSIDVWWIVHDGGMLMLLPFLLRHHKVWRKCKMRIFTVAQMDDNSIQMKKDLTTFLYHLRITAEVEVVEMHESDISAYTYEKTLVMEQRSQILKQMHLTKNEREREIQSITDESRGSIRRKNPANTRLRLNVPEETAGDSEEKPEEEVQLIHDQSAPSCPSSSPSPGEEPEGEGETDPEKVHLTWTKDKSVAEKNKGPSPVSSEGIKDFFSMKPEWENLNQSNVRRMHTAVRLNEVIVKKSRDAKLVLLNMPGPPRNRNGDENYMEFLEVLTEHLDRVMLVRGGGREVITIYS
# hERG rescue: compounds protecting human hERG from proarrhythmic drug block. Q12809. CHO-hERG, FluxOR thallium flux, dofetilide IC70 present. activation (rescue from dofetilide block), less the hit threshold, % at 10 µM. 310,000 tested, 0.51% active. AID 1511;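 active = activation above the mean of controls blocked by dofetilide plus 5 SD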;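 note: thallium influx through hERG after potassium depolarization seen as dye fluorescence rise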
# KCNQ1 act: human KCNQ1 channel potentiation or activation; CHO-K1 KCNQ1, thallium flux FluxOR fluorescence; stronger effect = higher value; B-score at 10 µM; 310,000 tested, 0.35% active;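 active = fluorescence ratio B-score, a plate-corrected score, at least three library SD, with initial intensity B-score within 5 SD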
#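 Material: CHO-K1 cells stably expressing KCNQ1. Medium: assay buffer for compound exposure, DMSO matched across wells. Reagent: K+/Tl+ depolarizing stimulus. Compound dosing: single-concentration screen. Times: 37 °C overnight plating, 90-min dark dye load, 20-min compound pretreatment. Technique: FluxOR Tl+ flux fluorescence.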
# * marks the source's active call; other numbers are inactive results; i = inactive; nt = no result given.
SMILES,KCNK3 block,KCNK9 inh,KCNQ1 block,Cl transport mod,hERG rescue,KCNQ1 act
CCN(CC)c1ncnc2scc(C3COc4ccccc4O3)c12 (stereo not given),i,-7.6*,i,-0.44,-10,i
CS(=O)(=O)c1sc(C#N)c2c1C(=O)CC(c1ccccc1)C2 (stereo not given),i,i,i,nt,-10,27*
COc1cc(/C=N/NC(=O)c2cccc(NC(=O)c3ccccc3)c2)ccc1O,i,i,i,nt,-15,i
COc1ccc(-n2c(C(C)(C)C)csc2=Nc2c(C)n(C)n(-c3ccccc3)c2=O)cc1,i,i,i,0.19,-4,i
Cc1cc(=O)n(C)c2ccc(S(=O)(=O)N3CCOCC3)cc12,i,i,i,nt,0,i
COC(=O)CNC(c1ccccc1)c1cc(C)ccc1NC(=O)CNC(=O)OCc1ccccc1 (stereo not given),i,i,i,-0.31,-11,i
CCNC(=S)N1CCN(c2nc(CC)nc3sc4c(c23)CCCC4)CC1,-12*,i,i,nt,-14,i
CSc1ccccc1NC(=S)N/N=C/c1cccn1Cc1cccc(C)c1,i,-6.6*,i,nt,-18,i
O=C(NC(Nc1nc2ccc([N+](=O)[O-])cc2s1)(C(F)(F)F)C(F)(F)F)c1cccnc1,i,i,12*,-0.36,-17,i
CCn1nnc2cc(C(=O)Nc3cc(S(C)(=O)=O)ccc3Cl)ccc21,i,i,i,nt,-13,10*
Cc1ccc(-c2cc(C(=O)OCC(=O)NC3CC3)c3ccccc3n2)cc1,i,nt,nt,nt,nt,nt
O=C(NNS(=O)(=O)c1ccc(Cl)cc1)NC1CCCCC1,i,i,i,nt,-4,i
O=C(OCc1nc2ccccc2s1)c1cccc(S(=O)(=O)N2CCOCC2)c1,i,i,i,-5.1*,-5,i
OC1CCN(Cc2cccc3ccccc23)CC1,i,i,i,-0.05,-9,i
O=C(Nc1ccccc1)Nc1ccc(Br)cc1F,i,i,i,1.7,-11,i
COc1ccc2o/c(=N\O)c(C(=O)Nc3ccc(C)cc3)cc2c1,i,i,6*,-0.16,-11,i
Cc1ccc(C(=O)NC(=S)NNC(=O)COc2ccccc2C)cc1,i,i,i,31*,-12,i
CCN1/C(=C/C=C/C=C/c2sc3ccccc3[n+]2CC)Sc2ccccc21,nt,i,17*,-0.96,-42,i
O=C(Nc1cccc(N=Cc2cc(Cl)cc(Br)c2O)c1)c1ccco1,i,i,i,0.95,4,17*
CCCCN(CC)CCCNC(=O)c1cc2cc3ccc(OC)cc3nc2o1,i,i,i,nt,-5,i
Cc1ccc(S(=O)(=O)N2C[C@@H]3[C@H]4CC[C@H](C4)[C@@H]3[C@@H](C)[C@@H]2c2ccn([Si](C(C)C)(C(C)C)C(C)C)c2)cc1,i,nt,nt,nt,nt,nt
COc1ccc(OCc2cc(C(=O)NC3CCOC(C)(C)C3)no2)c2ccccc12 (stereo not given),i,i,i,nt,-9,i
CCN1C(=O)[C@H]2[C@@H](c3ccc(-c4cccc(Cl)c4)cc3)N[C@@](CC(C)C)(C(=O)OC)[C@H]2C1=O,i,nt,nt,nt,nt,nt
Cc1ccc(C2(c3ccc(C)cc3)CC2C(=O)Nc2ccc([N+](=O)[O-])cc2O)cc1 (stereo not given),i,i,11*,0.017,-11,i
O=C1NC(=S)/C(=C\c2ccc(-c3ccccc3Cl)o2)S1,i,i,i,25*,2,i
SMILES,KCNK3 block,KCNK9 inh,KCNQ1 block,Cl transport mod,hERG rescue,KCNQ1 act
COc1ccc(C(=O)N[C@H](C(=O)N2CCN(c3ccccc3F)CC2)C(C)C)cc1,i,i,i,-0.25,4.9*,i
Cc1ccc(-c2noc(CNC(=O)COc3ccccc3C)n2)cc1,i,i,i,nt,-9,i
Cc1cc(-c2ccccc2)c2c(=O)n(-c3ccccc3)[nH]c2n1,i,i,i,nt,-3,i
O=C(Nc1ccn(Cc2ccccc2F)n1)c1ccc(COc2cc(Cl)ccc2Cl)o1,i,i,i,1.1,-18,i
CCc1nc(N)c(C#N)c(-c2ccc(O)c(OC)c2)c1C,i,i,i,-2.9,-11,i
CN(C)S(=O)(=O)Oc1ccc(C(=O)Nc2cccc(C(F)(F)F)c2)cc1,i,i,i,-0.39,-9,i
Cc1cc(C)c(C(=O)c2ccc(C(=O)N3CCCCC3)cc2)c(C)c1,i,i,i,nt,14*,i
Cc1ccc2[nH]c(=O)c(CN(CCCN(C)C)C(=S)NCCc3ccccc3)cc2c1,i,i,i,0.011,-9,10*
Cc1csc2c(N3CCCCC3)ncnc12,i,i,i,1.7,8.6*,i
CC(=O)N/C(=C\c1ccccc1)C(=O)OC(C)C(=O)Nc1ccccc1F (stereo not given),i,nt,nt,nt,nt,nt
CC(C)(C)n1nnnc1C(c1cccs1)N(Cc1cccnc1)Cc1ccco1 (stereo not given),i,-7.2*,i,-1.5,-9,i
C[C@@H]1COC(=O)[C@@H](NC(=O)OCC2c3ccccc3-c3ccccc32)C/C=C\C[C@@H](CC(=O)N(CCO)Cc2ccccc2)C(=O)N1,i,nt,nt,nt,nt,nt
Cc1ccc2c(c1)C1CN(C)CCC1N2S(=O)(=O)c1cc(C(F)(F)F)ccc1Cl (stereo not given),i,nt,nt,nt,nt,nt
COc1ccc(C(CC(=O)O)NC(=O)C(c2ccccc2)c2ccccc2)cc1 (stereo not given),i,i,i,nt,11*,i
COc1cc2c(cc1OC)[C@@H](NC(=O)COc1ccccc1)[C@H](OCc1ccccc1)C2,i,nt,nt,nt,nt,nt
COc1ccc(S(=O)(=O)N2CCCOC2CNC(=O)C(=O)NCCCN2CCOCC2)cc1 (stereo not given),i,i,i,nt,-5,i
COc1ccc(S(=O)(=O)N(Cc2ccccc2)c2ccccc2C(=O)Nc2ccccc2C(=O)NCc2ccco2)cc1,i,-6.9*,i,-1.5,-4,i
COc1ccc(C(C)=O)cc1CSc1nc2ccccc2c(=O)n1-c1ccccc1,i,i,i,1.7,-7,i
COC(=O)C1=C(C)NC(C)=C(C(=O)OC)C1c1ccc(C)o1,i,i,i,-0.74,-6,i
CN(C)Cc1c(O)ccc2c1O/C(=C\C=C\c1ccccc1)C2=O,i,i,9*,i,-28,i
CCOC(=O)c1sc(NC(=O)c2c(C)nn(Cc3ccccc3)c2C)cc1C,-11*,nt,nt,-1.3,nt,nt
CCOC(=O)c1c(-c2ccccc2)nnn1-c1nc(OCC)nc(N2CCCCC2)n1,-14*,i,i,-5.8,-23,i
